GRIN3A LBD mod: binders of NR3A ligand-binding domain, primary screen, biophysical, differential scanning fluorimetry, uHTS; Glutamate receptor ionotropic, NMDA 3A (GRIN3A) ligand-binding domain; NR3A LBD differential scanning fluorimetry, Tm shift; 0% = protein alone, 100% = glycine-bound protein; Tm shift relative to glycine control, % at 25 µM; 340,000 compounds, 2.5% hits;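 active means melting temperature shift of at least 10% of the positive control shift, at one fixed dose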
T cell modulator: modulators of CD8 T cell-vesicle binding, primary screen, mouse 2C CD8+ T cells, flow cytometry | response (vesicle binding), % at 7 µM | 2C CD8+ T cell-vesicle binding; stronger effect = lower value | AID 2052, 2009 | 330,000 compounds, 0.068% hits;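 active means response, share of CD8 T cells binding vesicles, and their 90th percentile fluorescence all below set limits, cut at about 80% in these data, passing the limit was not always enough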;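 further: values below 100% mean blocked vesicle binding to the CD8+ T cells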
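Incubation: binding step 1.5 h, 37 °C, antibody labelling 20 min, ice; system: murine 2C transgenic CD8+ T lymphocytes; technique: cytometric PE anti-B7-1 and Alexa647 anti-CD8 signals after 1% paraformaldehyde fixation; also added: QL9-charged Drosophila Ld/ICAM-1/B7-1 vesicles; control set: naked versus QL9-loaded vesicles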
Rtt109 HAT inh: inhibitors of C. albicans Rtt109/Vps75 HAT, primary screen, biochemical, ThioGlo CoA-SH fluorescence, plate reader; Histone acetyltransferase RTT109 (Candida albicans (strain SC5314 / ATCC MYA-2876)), …; purified Rtt109/Vps75, 4 h; inhibition, % at 34.9 µM; 330,000 compounds, 0.16% hits; AID 540336, 2011;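 active means inhibition of at least 50% in every replicate; inconclusive means best replicate reaches 50% inhibition but some replicates fall short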
Target sequence (Q5AAJ8 whole entry, looked up): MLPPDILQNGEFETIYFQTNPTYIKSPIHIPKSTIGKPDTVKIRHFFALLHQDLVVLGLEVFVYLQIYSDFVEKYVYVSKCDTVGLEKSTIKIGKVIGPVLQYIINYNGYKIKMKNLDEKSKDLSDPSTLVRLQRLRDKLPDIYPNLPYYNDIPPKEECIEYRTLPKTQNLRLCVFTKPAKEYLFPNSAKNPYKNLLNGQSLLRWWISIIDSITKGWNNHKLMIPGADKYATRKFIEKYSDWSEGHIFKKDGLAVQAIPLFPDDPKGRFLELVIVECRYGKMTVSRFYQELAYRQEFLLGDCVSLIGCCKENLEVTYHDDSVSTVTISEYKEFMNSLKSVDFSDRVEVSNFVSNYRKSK
JMJD2C inh: inhibitors of GASC-1 histone demethylase, primary screen, biochemical, fluorescence, DELFIA europium; inhibition, % at 2.35 µM; GST-JMJD2C(1-420) H3K9me3 demethylation; Lysine-specific demethylase 4C (Homo sapiens), Q9H3R0; 330,000 compounds, 0.069% hits;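 active means more than half of a compound's replicate wells show inhibition beyond 50%, single wells judged on their own value; inconclusive means some, but no more than half, of replicates pass 50% inhibition; inactive means no replicate passes 50% inhibition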;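 further: signal counts dimethyl H3K9 product captured on neutravidin plate; 0% = median of DMSO wells and 100% = 0.3 times that DMSO median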
The depositor's hits bear a star; i = inactive; ? = inconclusive; / = no result shown. In the library only some 2.8% were active in any assay of this set; here they are far more common.

SMILES	GRIN3A LBD mod	T cell modulator	Rtt109 HAT inh	JMJD2C inh
CCOC(=O)C(=O)Nc1ccc(OCc2ccccc2)cc1	-27.7	282.9	-1.9	7.1
Cn1cccc1-c1cc(C(=O)N/N=C/c2cc(Br)ccc2O)[nH]n1	26.8*	157.2	7.9	14.9
O=C(Nc1ccccc1)c1ccc(NC(=O)C2CC2)cc1	15.9*	285.7	-12.6	-3.7
O=[N+]([O-])c1cccc(N/N=C/c2cccc3ccccc23)c1	24.5*	230.5	-4.2	-1.3
Nc1ccc(C(=O)Nc2ccc(NC(=O)c3ccco3)c(O)c2)cc1	22.2*	306.7	2.8	3.1
O=C1CC(=O)N(Cc2ccco2)C(=S)N1	-3.8	314.1	75.6*	0.6
COc1ccc(-c2csc(-c3ccc(O)cc3)n2)cc1	23.8*	451.7	-5.1	-13.8
COC(=O)c1[nH]nc2c1C(=O)N(Cc1ccccc1)C2=O	6.2	339.0	0.0	-1.1
CCCCCCCCCCOC(=O)Cn1c(COc2ccccc2C)[n+](C)c2ccccc21	31.0*	88.2	-4.4	7.9
Cc1csc2nc(O)c(C(=O)NC3CCCCC3C)c(=O)n12 (stereo not given)	-0.8	348.8	-0.6	94.8
O=[N+]([O-])c1cc(/C=N\O)ccc1Oc1ccc(F)cc1	16.1*	191.5	-2.6	13.0
CC1CCN(C(=O)c2[nH]cnc2C(=O)N2CCN(c3ccccc3)CC2)CC1	-0.2	250.9	-1.9	13.6
Cc1ccc(C)c(S(=O)(=O)N2CCC(c3nc4c(nnn4Cc4ccc5c(c4)OCCO5)c(=O)[nH]3)CC2)c1	3.9	666.4	2.2	15.0
COc1ccc(CN(C)C(=O)c2ccccc2Sc2ccccc2C#N)c(OC)c1	-1.3	265.0	11.4	2.8
CCN(CC(=O)Nc1ccccc1C(F)(F)F)C(=O)C1CC(=O)N(Cc2ccccc2)C1 (stereo not given)	-1.1	366.7	-8.9	4.6
CC(C)(C)C(=O)CSc1nnc(Nc2ccccc2)s1	-2.1	601.4	-2.5	10.3
CC(=O)[C@H]1CC[C@H]2[C@@H]3CCC4=CC(=O)CC[C@]4(C)[C@H]3[C@H](O)C[C@]12C	-4.2	278.5	3.4	0.4
C/C(=N\NC(=O)c1nnn(-c2nonc2N)c1C(C)C)c1cc(C)sc1C	-11.6	276.3	-16.9	6.8
Cc1nc2c(C)cccn2c1/C(O)=C1\C(=O)C(=O)N(CCN(C)C)C1c1cccs1 (stereo not given)	-1.6	/	-8.4	/
COc1ccc(N2C(=O)CSC2c2ccc([N+](=O)[O-])cc2)cc1 (stereo not given)	-1.0	313.7	-1.8	-11.8
O=C(N/N=C/c1cc(Br)cs1)c1c[nH]c2ccccc12	38.0*	208.7	2.6	5.9
CCc1ccc(NC(=O)c2ccc(F)c(S(=O)(=O)N(CC)c3ccccc3)c2)cc1	2.4	278.8	-3.0	-7.4
C=CCC[C@H](Cc1ccc(F)cc1)C(=O)OC[C@@H](Cc1c[nH]c2ccccc12)NC(=O)[C@@H](CC=C)CC(=O)N[C@@H](CO)Cc1ccccc1	15.9*	427.0	2.7	10.6
O=C(Nc1nnc(Cc2ccc(Cl)cc2)s1)c1cccs1	12.3*	930.0	-7.7	9.2
CCc1sc(C(=O)Nc2cccnc2)cc1Br	0.1	347.0	0.5	-7.3
SMILES	GRIN3A LBD mod	T cell modulator	Rtt109 HAT inh	JMJD2C inh
CSc1cc(SC)ncn1	0.2	/	-1.7	/
COc1ccccc1NS(=O)(=O)c1cc(NC(=S)Nc2cc(C)cc(C)c2)ccc1Cl	20.3*	231.0	-4.3	-3.5
N#CCCN(C(=O)Nc1ccccc1)C1CCCCC1	-0.5	/	0.7	/
O=C(Nc1ccccc1)c1oc2ccccc2c1NC(=O)C1CC1	13.3*	498.3	-5.0	2.7
COc1cc2[nH]c(=S)nc(NCc3cccc(Cl)c3)c2cc1OC	-14.3	178.2	9.4	-6.0
COc1ccc2nc(SCC(=O)NC(C)(C)C)[nH]c2c1	1.6	506.4	/	-5.7
O=C(CSc1ccccc1)Nc1nnc(COc2ccc(Cl)cc2)s1	14.2*	306.6	5.9	6.3
O=C(N/N=C/c1ccc(Br)s1)c1cccs1	5.9	116.6	3.0	-0.2
NC(=O)c1csc(-c2ccncc2)n1	-0.6	267.1	-3.3	2.5
C=CCn1c(=NC(=O)c2ccc(S(=O)(=O)N3CCCc4ccccc43)cc2)sc2cc(S(N)(=O)=O)ccc21	13.0*	210.0	5.9	-4.5
COc1cc(/C=N/Nc2ncnc3sc4c(c23)CCC4)ccc1O	29.5*	/	10.1	-3.5
CCOC(=O)c1nn(-c2ccc(C)cc2)cc1O	-0.1	466.2	33.2	5.3
COc1ccc(CC(=O)NNC(=O)COc2ccc(Cl)cc2C)cc1S(=O)(=O)N1CCOCC1	0.5	360.2	9.4	9.3
COc1ccccc1NC(=O)Nc1sccc1-c1nc2ccccc2s1	9.8	780.7	/	-9.9
O=C(CCNC(=O)c1ccc(Cl)cc1)Nc1cccc(S(=O)(=O)N2CCCCCC2)c1	28.6*	679.0	3.2	-4.0
CN(c1ccc(OCC(=O)N2CCCCC2)cc1)S(=O)(=O)c1cccs1	-2.4	646.3	6.5	64.5*
O=C(NCc1ccc2c(c1)OCO2)C1CC(=O)N(CCc2ccc(Cl)cc2)C1 (stereo not given)	11.7*	269.8	0.6	2.5
NC(=O)c1cc(-c2csc(-c3cccnc3)n2)ccc1O	19.6*	275.7	-5.6	8.7
C=CCC[C@@H](Cc1ccc(F)cc1)C(=O)OCCNC(=O)[C@@H](CC=C)CC(=O)N[C@@H](CO)Cc1ccccc1	22.5*	i	1.6	-5.1
Cc1cc(/C=C(\C#N)C(=O)N2CCOCC2)c(C)n1C1CCCC1	0.3	524.0	-2.4	-8.9
C=CCNC(=O)c1ccc(-c2nc(-c3ccc(Cl)c(Cl)c3)cs2)cc1	31.5*	469.4	-2.6	2.6
O=C(/C=C/c1ccc(S(=O)(=O)N2CCOCC2)cc1)Nc1cc(F)ccc1F	31.7*	240.6	-5.9	3.0
COc1ccccc1C(=O)NCC(=O)N=Nc1c(O)n(C(C)C)c2ccccc12	254.7*	211.8	63.6*	18.0
CCCC[n+]1c(C)sc2cc(OC)ccc21	1.8	897.1	185.4*	2.3
O=C1OCCN1C(=O)[C@H]1[C@H](c2ccccc2)C(c2cccc(Cl)c2)=NN1c1ccc(Br)cc1	7.2	/	10.0	/
COc1cc(C(=O)NCCN2C(=O)S/C(=C\c3ccc(F)cc3)C2=O)ccc1OCC(=O)N1CCOCC1	0.1	234.2	/	0.4
COc1cccc(/C=N/NC(=O)N/N=C/c2cccc(OC)c2O)c1O	34.7*	298.2	-6.7	-0.5
CC(C)Oc1ccc(C(=O)OCC(=O)NC(=O)NC2CCCC2)cc1	-1.7	471.6	18.2	/
Cc1ccc(N(CCC(=O)O)S(=O)(=O)c2ccc(C)cc2)cc1	1.0	631.1	1.7	-3.9
